This is an account of results in ChEMBL document CHEMBL4680103, “In Vitro and in Vivo Anti-Trypanosoma cruzi Activity of New Arylamine Mannich Base-Type Derivatives” (J Med Chem, 2016).

Each structure is given as a SMILES string. Activity calls are given as the source filed them. The rule behind the calls is not given here.

Data set [1] can be described thus: Genotoxicity in Salmonella typhimurium TA102 at 0.03 to 2.25 ug/plate incubated for 48 hrs in absence of liver S9 fraction by Ames test. The data set is classed as toxicity. As to conditions: salmonella enterica subsp. enterica serovar typhimurium, s9, 48 h. The method in brief: (§1)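 Preincubation Ames assay. […] Top agar with trace histidine/biotin (0.05 mM each) was added and poured onto glucose minimal agar. Plates were incubated 48 h at 37 °C and His+ revertants counted. DMSO was the negative control, with strain-appropriate positive controls. Technical triplicates.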

The test system of data set [2] is Trypanosoma cruzi. Briefly: Antitrypanosomal activity against Trypanosoma cruzi infected in African green monkey Vero cells assessed as reduction in infection rate measured up to 10 days by Giemsa staining based hemocytometry. The format is functional. As to conditions: time day <=10. In a few lines:
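Vero cells infected with metacyclic forms (10:1) were exposed to one concentration per compound immediately after infection for 12 h at 37 °C, 5% CO2. After washing, cultures were kept 10 days with fresh medium every 48 h. Every 48 h, % infected cells and amastigotes per infected cell (200 Giemsa-stained cells) and medium trypomastigotes (Neubauer) were scored. Means of three experiments.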

Data set [3] relates to Trypanosoma cruzi. The experiment in a line: Antitrypanosomal activity against Trypanosoma cruzi SN3 amastigote forms infected in African green monkey Vero cells incubated for 72 hrs by Giemsa staining based micrscopy. The data set is classed as functional, organism-based. The method in brief:
(§2)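 Vero cells (RPMI, 10% inactivated FBS, 37 °C, 5% CO2) were seeded at 1×10^4/well on coverslips and cultured 2 days. They were infected 24 h with metacyclic forms at 10:1. After washing off free parasites, drugs were added at 0.1–100 µM for 72 h. Slides were methanol-fixed and Giemsa-stained; amastigotes were counted in 200 host cells versus untreated. IC50 was calculated.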

The test system of data set [4] is Trypanosoma cruzi. Briefly: Antitrypanosomal activity against Trypanosoma cruzi Arequipa trypomastigotes infected in BALB/c mouse assessed as reduction in parasitemia level in brain measured during acute phase (days 0 to 40 post infection) at 100 mg/kg, po dosed on alternating days (7 to 15 days post infection) by PCR analysis. The format is functional, organism-based.

In data set [5] the test system is Trypanosoma cruzi. The experiment in a line: Antitrypanosomal activity against Trypanosoma cruzi Arequipa trypomastigotes infected in BALB/c mouse assessed as parasitemia re-activation level measured during chronic phase ( day 90 post infection) at 100 mg/kg, po dosed on alternating days (7 to 15 days post infection) relative to acute phase infection (reference value: […]%). The data set is classed as functional.

Data set [6] has as its system Trypanosoma cruzi. The experiment in a line: Antitrypanosomal activity against Trypanosoma cruzi Arequipa trypomastigotes infected in BALB/c mouse assessed as reduction in parasitemia level in stomach measured during acute phase (days 0 to 40 post infection) at 100 mg/kg, po dosed on alternating days (7 to 15 days post infection) by PCR analysis. The format is functional, organism-based.

Data set [7] is described as follows: Genotoxicity in Salmonella typhimurium TA1535 at 0.03 to 2.25 ug/plate incubated for 48 hrs in absence of liver S9 fraction by Ames test. The format is toxicity. As to conditions: salmonella enterica subsp. enterica serovar typhimurium, s9, 48 h. In a few lines:
as §1

A short description of data set [8]: Genotoxicity in Salmonella typhimurium TA98 at 0.03 to 2.25 ug/plate incubated for 48 hrs in absence of liver S9 fraction by Ames test. The format is toxicity. The note with it: salmonella enterica subsp. enterica serovar typhimurium, s9, 48 h. In a few lines:
as §1

Data set [9] relates to Trypanosoma cruzi. Briefly: Antitrypanosomal activity against Trypanosoma cruzi SN3 trypomastigote froms infected in mouse blood incubated for 24 hrs by Neubauer chamber based assay. The data set is classed as functional, organism-based. In a few lines:
(§3)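 Mouse blood taken at peak parasitemia (day 7) was diluted with uninfected blood to 4×10^6 trypomastigotes/mL, then 1:2 in RPMI 1640. Drugs from DMSO stocks were added at 1, 10, 25, 50 and 100 µM and incubated 24 h at 4–8 °C. Parasites were counted in a Neubauer chamber in triplicate. IC50 was calculated versus control.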

For data set [10], the target named is Superoxide dismutase [Cu-Zn] (Homo sapiens, UniProt P00441). The experiment in a line: Inhibition of human erythrocyte CuZn-SOD at 100 uM by NBT dye based spectrophotometry. The method in brief: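 Fe-SOD source: Arequipa epimastigote homogenate (STE buffer pH 7.8, sonication, centrifugation, supernatant; protein by Bradford); CuZn-SOD was commercial human erythrocyte enzyme. Activity was measured as NBT reduction by superoxide in 50 mM potassium phosphate pH 7.8, with compounds at 5 concentrations (1–100 µM). A560 was read before and after 10 min under lamp light with stirring. Three rate determinations; Newman–Keuls test.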

A short description of data set [11]: Genotoxicity in Salmonella typhimurium TA102 at 0.03 to 2.25 ug/plate incubated for 48 hrs in presence of liver S9 fraction by Ames test. As to conditions: salmonella enterica subsp. enterica serovar typhimurium, s9, 48 h. The format is toxicity, subcellular. The method in brief:
as §1

Data set [12] concerns Trypanosoma cruzi. The experiment in a line: Antitrypanosomal activity against Trypanosoma cruzi SN3 epimastigote forms incubated for 72 hrs by hemocytometry. The format is functional, organism-based. The note with it: SN3, 72 h. In a few lines:
(§4)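 Epimastigotes grown in MTL medium with 10% inactivated FBS at 28 °C. Compounds were dissolved in DMSO (0.01% v/v) and added at 0.1–100 µM for 72 h. Parasites were counted in a Neubauer chamber. IC50 (50% growth inhibition) was derived by linear regression of Kc values. Values are averages of four determinations.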

Data set [13] has as its system Trypanosoma cruzi. The experiment in a line: Antitrypanosomal activity against Trypanosoma cruzi Arequipa trypomastigotes infected in BALB/c mouse assessed as reduction in parasitemia level in bone marrow measured during acute phase (days 0 to 40 post infection) at 100 mg/kg, po dosed on alternating days (7 to 15 days post infection) by PCR analysis. The data set is classed as functional, organism-based.

Data set [14] has as its system Trypanosoma cruzi. Briefly: Antitrypanosomal activity against Trypanosoma cruzi Arequipa amastigote forms infected in African green monkey Vero cells incubated for 72 hrs by Giemsa staining based micrscopy. The format is functional, organism-based. The method in brief:
as §2

For data set [15], the system named is Trypanosoma cruzi. The experiment in a line: Antitrypanosomal activity against Trypanosoma cruzi Tulahuen amastigote forms infected in African green monkey Vero cells incubated for 72 hrs by Giemsa staining based micrscopy. The data set is classed as functional, organism-based. In a few lines:
as §2

Data set [16] relates to Trypanosoma cruzi. Briefly: Antitrypanosomal activity against Trypanosoma cruzi Arequipa trypomastigotes infected in BALB/c mouse assessed as reduction in parasitemia level in muscle measured during acute phase (days 0 to 40 post infection) at 100 mg/kg, po dosed on alternating days (7 to 15 days post infection) by PCR analysis. The data set is classed as functional, organism-based.

The test system of another data set is Vero. The experiment in a line: Cytotoxicity in African green monkey Vero cells incubated for 72 hrs. The data set is classed as cell-based. As to conditions: Chlorocebus sabaeus.
The test system of data set [17] is Trypanosoma cruzi. The experiment in a line: Antitrypanosomal activity against Trypanosoma cruzi Arequipa epimastigote forms incubated for 72 hrs by hemocytometry. The format is functional, organism-based. In a few lines: as §4
The subject of data set [18] is Trypanosoma cruzi. Briefly: Antitrypanosomal activity against Trypanosoma cruzi Arequipa trypomastigote froms infected in mouse blood incubated for 24 hrs by Neubauer chamber based assay. The data set is classed as functional, organism-based. The method in brief: as §3
The test system of data set [19] is Trypanosoma cruzi. The experiment in a line: Antitrypanosomal activity against Trypanosoma cruzi Arequipa trypomastigotes infected in BALB/c mouse assessed as reduction in parasitemia level in adipose tissue measured during acute phase (days 0 to 40 post infection) at 100 mg/kg, po dosed on alternating days (7 to 15 days post infection) by PCR analysis. The format is functional, organism-based.

Data set [20] in a line: Genotoxicity in Salmonella typhimurium TA98 at 0.03 to 2.25 ug/plate incubated for 48 hrs in presence of liver S9 fraction by Ames test. The format is toxicity, subcellular. The note with it: salmonella enterica subsp. enterica serovar typhimurium, s9, 48 h. The method in brief:
as §1

In data set [21] the test system is Trypanosoma cruzi. The experiment in a line: Antitrypanosomal activity against Trypanosoma cruzi Arequipa trypomastigotes infected in BALB/c mouse assessed as reduction in splenomegaly by measuring weight percent of spleens […] at 100 mg/kg, po dosed on alternating days (7 to 15 days post infection) by PCR analysis (reference value: 1.603%). The data set is classed as functional.

Data set [22] relates to Trypanosoma cruzi. Briefly: Antitrypanosomal activity against Trypanosoma cruzi Arequipa trypomastigotes infected in BALB/c mouse assessed as reduction in mouse mortality measured during acute phase (days 0 to 40 post infection) at 50 to 100 mg/kg, po dosed on alternating days (7 to 15 days post infection). The data set is classed as functional, organism-based. The note with it: dose 50-100 mg/kg.

Data set [23] can be described thus: Genotoxicity in Salmonella typhimurium TA1537 at 0.03 to 2.25 ug/plate incubated for 48 hrs in absence of liver S9 fraction by Ames test. The format is toxicity. The note with it: salmonella enterica subsp. enterica serovar typhimurium, s9, 48 h. The method in brief:
as §1

Superoxide dismutase [Cu-Zn], sequence (P00441 whole entry): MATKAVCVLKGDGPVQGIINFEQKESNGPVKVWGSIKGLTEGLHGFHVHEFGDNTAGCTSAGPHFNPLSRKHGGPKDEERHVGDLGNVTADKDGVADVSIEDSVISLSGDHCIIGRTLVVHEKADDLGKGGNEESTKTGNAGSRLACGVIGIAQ

Consider `O=C(CCN1CCN(c2ccc(C(F)(F)F)cc2)CC1)c1csc2ccc(F)cc12`, for which the Activity result in data set [1] is “Non-Toxic”; in the data set with Trypanosoma cruzi [5] it was 0%; in data set [7], “Non-Toxic”; in data set [8], “Non-Toxic”; in data set [11] it was “Non-Toxic”; in data set [20] it was “Non-Toxic”. Further, the Activity entry in data set [23] is listed as “Non-Toxic”. The “inhibition (INH)” value in the data set on Trypanosoma cruzi [2] amounted to 47%. In addition, the IC50 was determined as 8.7 µM in the data set with Trypanosoma cruzi [3]; 6.6 µM in the data set on Trypanosoma cruzi [9]; 10.1 µM in the data set with Trypanosoma cruzi [12]; 27.9 µM in the data set on Trypanosoma cruzi [14]; 25.8 µM in the data set on Trypanosoma cruzi [15]; 896 µM in the data set on Vero. For the same molecule, the IC50 in the data set on Trypanosoma cruzi [17] is 51.7 µM; in the data set with Trypanosoma cruzi [18], 13.9 µM. Further, the outcome in the data set with Trypanosoma cruzi [4], in the data set with Trypanosoma cruzi [6], in the data set with Trypanosoma cruzi [13], with Trypanosoma cruzi [16], in the data set on Trypanosoma cruzi [19] and with Trypanosoma cruzi [22] was Active. Further, in data set [10], the inhibition result is “inactive”. Further, the Spleen weight percent in the data set with Trypanosoma cruzi [21] amounted to 1.041%.
Take `O=C(CCN1CCN(c2ccc(F)cc2)CC1)c1csc2ccc(F)cc12`: the Activity entry in data set [1] is “Non-Toxic”; with Trypanosoma cruzi [5] it was 0%; in [7] it was “Non-Toxic”; in data set [8], “Non-Toxic”; in [11] it was “Non-Toxic”; in data set [20], “Non-Toxic”. Further, the Activity entry in data set [23] is “Non-Toxic”. Also, in the data set on Trypanosoma cruzi [2], the “inhibition (INH)” value is reported as 54%. For the same molecule, the IC50 with Trypanosoma cruzi [3] stood at 7.9 µM; with Trypanosoma cruzi [9] it was 5.1 µM; in the data set with Trypanosoma cruzi [12], 12.3 µM; with Trypanosoma cruzi [14] it was 12.7 µM; with Trypanosoma cruzi [15] it was 4.9 µM; in the data set with Vero it was 759 µM. Moreover, the values for the IC50 in the data set on Trypanosoma cruzi [17] and in the data set with Trypanosoma cruzi [18] were 30.7 µM and 0.3 µM, respectively. Besides, the outcome in the data set on Trypanosoma cruzi [4], in the data set on Trypanosoma cruzi [6], in the data set with Trypanosoma cruzi [13], with Trypanosoma cruzi [16], in the data set on Trypanosoma cruzi [19] and with Trypanosoma cruzi [22] was Active. In data set [10], the inhibition entry was “inactive”. Besides, in the data set on Trypanosoma cruzi [21], the Spleen weight percent came out at 0.825%.
